# Source: ChEMBL document CHEMBL1126724, “Multiple binding modes for the receptor-bound conformations of cyclic AII agonists” (J Med Chem, 1993)
# *1 amine or outer side, *2 acyl side, *3 side chain or, on linkers, in order; H or OH if unused. Where a SMILES comes first, the peptide text is derived from it. Bridges are numbered along the chain shown (N, C = ends). Roman numbers before positions name the chains, in order. [ ]: non-standard residue; d: D form. Pro(4R-SH) = O=C([C@@H]1C[C@@H](S[*:3])CN1[*:1])[*:2]; Pro(4S-SH) = O=C([C@@H]1C[C@H](S[*:3])CN1[*:1])[*:2]; hCys = N[C@@H](CCS)C(=O)O; Orn = NCCC[C@H](N)C(=O)O; Sar = CNCC(=O)O
# Target: T1, Angiotensin II receptor (AT-1) type-1 (Rattus norvegicus, UniProt P29089+P25095)
# T1 sequence (P29089 whole entry): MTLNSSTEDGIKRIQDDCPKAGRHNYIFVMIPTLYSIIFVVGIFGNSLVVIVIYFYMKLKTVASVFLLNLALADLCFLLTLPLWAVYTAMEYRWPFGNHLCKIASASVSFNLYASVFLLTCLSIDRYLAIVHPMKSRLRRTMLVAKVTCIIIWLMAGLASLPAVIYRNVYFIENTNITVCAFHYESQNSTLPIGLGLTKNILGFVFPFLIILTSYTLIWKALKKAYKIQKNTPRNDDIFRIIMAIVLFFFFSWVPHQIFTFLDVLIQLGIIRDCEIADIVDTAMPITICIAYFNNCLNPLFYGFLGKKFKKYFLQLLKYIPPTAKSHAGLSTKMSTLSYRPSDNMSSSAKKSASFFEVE
# T1 sequence (P25095 whole entry): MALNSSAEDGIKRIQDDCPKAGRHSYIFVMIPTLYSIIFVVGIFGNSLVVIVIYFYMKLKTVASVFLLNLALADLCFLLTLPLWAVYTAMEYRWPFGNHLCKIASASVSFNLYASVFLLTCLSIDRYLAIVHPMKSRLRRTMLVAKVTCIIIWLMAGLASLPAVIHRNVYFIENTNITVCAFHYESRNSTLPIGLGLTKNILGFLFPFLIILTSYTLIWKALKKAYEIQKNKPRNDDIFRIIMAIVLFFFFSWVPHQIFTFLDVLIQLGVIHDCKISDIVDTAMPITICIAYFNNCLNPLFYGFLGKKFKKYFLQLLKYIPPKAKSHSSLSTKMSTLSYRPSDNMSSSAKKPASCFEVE
# Test: In vitro binding affinity to the angiotensin II receptor, type 1 in rat liver
# Outline: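 Buffer: 50 mM NaH2PO4 pH 7.1 with 100 μM bacitracin, 0.2% BSA, 100 mM NaCl, 10 mM MgCl2, 1 mM EGTA. Incubated 1 h at 25 °C, then filtered, and filters counted. IC50 from weighted nonlinear regression to the mass action equation.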
row,IC50,SMILES
1,0.0013 µM,CNCC(=O)N[C@@H](CCCNC(=N)N)C(=O)N[C@H]1CCSSCC[C@@H](C(=O)N[C@@H](Cc2cnc[nH]2)C(=O)N2CCC[C@H]2C(=O)N[C@@H](Cc2ccccc2)C(=O)O)NC(=O)[C@H](Cc2ccc(O)cc2)NC1=O (H-[Sar]R[hCys]Y[hCys]HPF-OH; disulfide 3-5)
2,0.0076 µM,CNCC(=O)N[C@@H](CCCN=C(N)N)C(=O)N[C@H]1CSSC[C@@H](C(=O)N[C@@H](Cc2c[nH]cn2)C(=O)N2CCC[C@H]2C(=O)N[C@@H](Cc2ccccc2)C(=O)O)NC(=O)[C@H](Cc2ccc(O)cc2)NC1=O (H-[Sar]RCYCHPF-OH; disulfide 3-5)
3,0.683 µM,CNCC(=O)N[C@@H](CCCN=C(N)N)C(=O)N[C@H]1CC(=O)NCCC[C@@H](C(=O)N[C@@H](Cc2c[nH]cn2)C(=O)N2CCC[C@H]2C(=O)N[C@@H](Cc2ccccc2)C(=O)O)NC(=O)[C@H](Cc2ccc(O)cc2)NC1=O (H-[Sar]RDY[Orn]HPF-OH; lactam 3-5)
4,0.087 µM,CNCC(=O)N[C@@H](CCCN=C(N)N)C(=O)N1C[C@H]2C[C@H]1C(=O)N[C@@H](Cc1ccc(O)cc1)C(=O)N[C@H](C(=O)N[C@@H](Cc1c[nH]cn1)C(=O)N1CCC[C@H]1C(=O)N[C@@H](Cc1ccccc1)C(=O)O)CSS2 (H-[Sar]R[Pro(4R-SH)]YCHPF-OH; disulfide 3-5)
5,0.0026 µM,CNCC(=O)N[C@@H](CCCN=C(N)N)C(=O)N[C@H]1CSSCC[C@@H](C(=O)N[C@@H](Cc2c[nH]cn2)C(=O)N2CCC[C@H]2C(=O)N[C@@H](Cc2ccccc2)C(=O)O)NC(=O)[C@H](Cc2ccc(O)cc2)NC1=O (H-[Sar]RCY[hCys]HPF-OH; disulfide 3-5)
6,0.062 µM,CNCC(=O)N[C@@H](CCCN=C(N)N)C(=O)N[C@H]1CSS[C@H]2C[C@@H](C(=O)N[C@@H](Cc3c[nH]cn3)C(=O)N3CCC[C@H]3C(=O)N[C@@H](Cc3ccccc3)C(=O)O)N(C2)C(=O)[C@H](Cc2ccc(O)cc2)NC1=O (H-[Sar]RCY[Pro(4S-SH)]HPF-OH; disulfide 3-5)
7,0.028 µM,"CNCC(=O)N[C@@H](CCCN=C(N)N)C(=O)N[C@H]1CSSC[C@@H](C(=O)N[C@@H](Cc2c[nH]cn2)C(=O)N2CCC[C@H]2C(=O)N[C@@H](Cc2ccccc2)C(=O)O)NC(=O)[C@H](Cc2ccc(O)cc2)NC(=O)[C@@H](NC(=O)[C@H](CCCN=C(N)N)NC(=O)CNC)CSSC[C@@H](C(=O)N[C@@H](Cc2c[nH]cn2)C(=O)N2CCC[C@H]2C(=O)N[C@@H](Cc2ccccc2)C(=O)O)NC(=O)[C@H](Cc2ccc(O)cc2)NC1=O (I: H-[Sar]RCYCHPF-OH / II: H-[Sar]RCYCHPF-OH; disulfide I:3-II:5, I:5-II:3)"
8,0.52 µM,CNCC(=O)N[C@@H](CCCN=C(N)N)C(=O)N[C@H]1CSSC[C@@H](C(=O)O)NC(=O)[C@@H]2CCCN2C(=O)[C@H](Cc2c[nH]cn2)NC(=O)[C@H](C(C)C)NC(=O)[C@H](Cc2ccc(O)cc2)NC1=O (H-[Sar]RCYVHPC-OH; disulfide 3-8)
9,1.23 µM,CNCC(=O)N[C@@H](CCCN=C(N)N)C(=O)N[C@H]1CSSC[C@@H](C(=O)N[C@@H](Cc2ccccc2)C(=O)O)NC(=O)[C@H](Cc2c[nH]cn2)NC(=O)[C@H](C(C)C)NC(=O)[C@H](Cc2ccc(O)cc2)NC1=O (H-[Sar]RCYVHCF-OH; disulfide 3-7)
10,1.2 µM,CNCC(=O)N[C@@H](CCCN=C(N)N)C(=O)N[C@H](C(=O)N[C@@H](Cc1ccc(O)cc1)C(=O)N[C@H]1CSSC[C@@H](C(=O)O)NC(=O)[C@@H]2CCCN2C(=O)[C@H](Cc2c[nH]cn2)NC1=O)C(C)C (H-[Sar]RVYCHPC-OH; disulfide 5-8)
11,0.089 µM,CNCC(=O)N[C@@H](CCCN=C(N)N)C(=O)N[C@H]1CCC(=O)NCCCC[C@@H](C(=O)N[C@@H](Cc2c[nH]cn2)C(=O)N2CCC[C@H]2C(=O)N[C@@H](Cc2ccccc2)C(=O)O)NC(=O)[C@H](Cc2ccc(O)cc2)NC1=O (H-[Sar]REYKHPF-OH; lactam 3-5)
